Consider three molecules from ChEMBL document CHEMBL1145524, “Structure-based activity prediction for an enzyme of unknown function” (Nature, 2007).

In general, kcat refers to the number of substrate molecules converted per active site and unit of time at saturation. For orientation: Km means the concentration of substrate that gives half-maximal velocity. Broadly, the kcat/Km is the second-order rate constant that governs catalysis at low substrate concentration.

Series [1] deals with T1, Adenosylhomocysteinase (Thermotoga maritima (strain ATCC 43589 / MSB8 / DSM 3109 / JCM 10099)) (UniProt O51933).
T1 sequence (whole entry): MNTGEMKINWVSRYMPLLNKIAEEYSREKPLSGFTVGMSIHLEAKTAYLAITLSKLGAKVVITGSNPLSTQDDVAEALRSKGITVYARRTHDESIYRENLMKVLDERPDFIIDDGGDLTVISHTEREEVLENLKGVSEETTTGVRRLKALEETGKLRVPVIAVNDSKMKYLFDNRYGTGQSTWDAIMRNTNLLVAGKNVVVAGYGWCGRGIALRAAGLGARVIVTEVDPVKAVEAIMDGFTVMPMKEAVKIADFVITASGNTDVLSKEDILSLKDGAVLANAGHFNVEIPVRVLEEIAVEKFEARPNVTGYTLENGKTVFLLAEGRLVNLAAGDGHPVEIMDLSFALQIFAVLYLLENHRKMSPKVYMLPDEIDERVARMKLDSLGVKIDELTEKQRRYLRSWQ
In words: (§1) Activity of Thermotoga maritima S-adenosyl-L-homocysteine hydrolase Tm0172 assessed as homocysteine hydrolysis. Summed up:
(§2)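 Tm0172 expressed in E. coli (arabinose induction), heat-treated 65 °C and purified on chelating Sepharose as His-tagged protein. Assay: 100 mM HEPES pH 8.0, 1.0 mM DTNB, 1.0 mM EDTA, 13 μM Tm0172, substrate up to 10 mM, 30 °C. kcat and kcat/Km obtained by fitting initial velocities to the Michaelis–Menten equation.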

Substrate in series [2]: Nc1ncnc2c1ncn2[C@@H]1O[C@H](CSCC[C@H](N)C(=O)O)[C@@H](O)[C@H]1O
The series is described as §1. Summed up: as §2

Substrate in series [3]: Nc1ncnc2c1ncn2[C@@H]1O[C@H](CSCC[C@H](N)C(=O)O)[C@@H](O)[C@H]1O
In words: Ratio of Kcat to Km for Thermotoga maritima S-adenosyl-L-homocysteine hydrolase Tm0172 assessed as homocysteine hydrolysis. Summed up: as §2

Substrate in series [4]: CSC[C@H]1O[C@@H](n2cnc3c(N)ncnc32)[C@H](O)[C@@H]1O
Put plainly: (§3) Activity of Thermotoga maritima S-adenosyl-homocysteine deaminase Tm0936 assessed as ammonia production. Summed up:
(§4)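 Recombinant Tm0936 was expressed in E. coli, heat-treated at 65 °C, then purified by anion exchange and gel filtration (Zn-containing). Ammonia release was coupled to glutamate dehydrogenase, with NADH loss read at 340 nm. Assay: 100 mM HEPES pH 8.0, 7.4 mM α-ketoglutarate, 0.4 mM NADH, 6 units GDH, 30 °C. kcat and kcat/Km came from fitting initial velocities versus substrate concentration.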

Substrate in series [5]: C[S+](CC[C@H](N)C(=O)[O-])C[C@H]1O[C@@H](n2cnc3c(N)ncnc32)[C@H](O)[C@@H]1O
Described as §3. Summed up:
as §4

Substrate in series [6]: Nc1ncnc2c1ncn2[C@@H]1O[C@H](CO)[C@@H](O)[C@H]1O
The description is as §3. Summed up:
as §4

Substrate in series [7]: Nc1ncnc2c1ncn2[C@@H]1O[C@H](COP(=O)(O)O)[C@@H](O)[C@H]1O
Described as §3. Put shortly: as §4

Substrate in series [8]: Nc1ncnc2c1ncn2[C@@H]1O[C@H](CSCC[C@H](N)C(=O)O)[C@@H](O)[C@H]1O
The description is as §3. Put shortly:
as §4

Substrate in series [9]: CSC[C@H]1O[C@@H](n2cnc3c(N)ncnc32)[C@H](O)[C@@H]1O
Put plainly: (§5) Ratio of Kcat to Km for Thermotoga maritima S-adenosyl-homocysteine deaminase Tm0936 assessed as ammonia production. Summed up:
as §4

Substrate in series [10]: Nc1ncnc2c1ncn2[C@@H]1O[C@H](CO)[C@@H](O)[C@H]1O
The series is described as §5. Put shortly: as §4

Substrate in series [11]: Nc1ncnc2c1ncn2[C@@H]1O[C@H](CSCC[C@H](N)C(=O)O)[C@@H](O)[C@H]1O
Described as §5. Put shortly: as §4

For the molecule `Nc1ncnc2c1ncn2[C@@H]1O[C@H](CSCC[C@H](N)C(=O)O)[C@@H](O)[C@H]1O`, the kcat in [1] is 0.004 s⁻¹.

B1: Adenosylhomocysteinase (Thermotoga maritima (strain ATCC 43589 / MSB8 / DSM 3109 / JCM 10099)), O51933 (protein)
chain: T1 sequence (whole entry)
For the molecule B1, in [2], the Michaelis-Menten constant (Km) was 21 µM. In series [3], the catalytic efficiency (kcat/Km) is 1.1 10^2/M/s.

B2: 5-methylthioadenosine/S-adenosylhomocysteine deaminase (Thermotoga maritima (strain ATCC 43589 / MSB8 / DSM 3109 / JCM 10099)), Q9X034 (protein)
chain: MIIGNCLILKDFSSEPFWGAVEIENGTIKRVLQGEVKVDLDLSGKLVMPALFNTHTHAPMTLLRGVAEDLSFEEWLFSKVLPIEDRLTEKMAYYGTILAQMEMARHGIAGFVDMYFHEEWIAKAVRDFGMRALLTRGLVDSNGDDGGRLEENLKLYNEWNGFEGRIFVGFGPHSPYLCSEEYLKRVFDTAKSLNAPVTIHLYETSKEEYDLEDILNIGLKEVKTIAAHCVHLPERYFGVLKDIPFFVSHNPASNLKLGNGIAPVQRMIEHGMKVTLGTDGAASNNSLNLFFEMRLASLLQKAQNPRNLDVNTCLKMVTYDGAQAMGFKSGKIEEGWNADLVVIDLDLPEMFPVQNIKNHLVHAFSGEVFATMVAGKWIYFDGEYPTIDSEEVKRELARIEKELYSS
B2: the Km in series [4] was determined as 44 µM; in [6] it was 250 µM; in series [8], 210 µM. For the same molecule, the kcat in [4] was 7.2 s⁻¹; in series [5], 1 10^-3/s; in [6], 2.3 s⁻¹; in [7], 1 10^-3/s; in series [8], 12.2 s⁻¹. The values for the kcat/Km in [9], in [10] and in [11] were 1.5 10^5/M/s, 9.2 10^3/M/s and 5.8 10^4/M/s, respectively.
